Source: PubChem BioAssay (several laboratories)
Most compounds without a hit are left out; they make up all but 2.7% or so of the library.
Rpn11 block – Rpn11 (PSMD14) deubiquitinase inhibitors, primary screen, biochemical, fluorescence polarization, uHTS; 360,000 compounds, 0.59% hits; inhibition, % at 20 µM; AID 588493, 2011; human 26S proteasome, Ub4-pepOG fluorescence polarization; 20S core pre-blocked with epoxomicin;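 active = inhibition at 20 µM, scaled to each plate's controls, above about 33%, limit read from the data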
CSN deneddyl inh – inhibitors of CSN-mediated cullin deneddylation, primary screen, biochemical, fluorescence polarization, uHTS; COP9 signalosome complex subunit 5 (Homo sapiens), Q92905; Purified CSN, SCF-Nedd8-OG deneddylation; inhibition, % at 12.5 µM; AID 651999, 2013; 360,000 compounds, 0.38% hits;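 active = pattern-corrected inhibition above about 35%, with an unprinted fluorescence ratio check between 0.5 and 1.5, limit read from the data, passing the limit was not always enough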;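 also: 0% = enzyme with substrate and 100% = substrate without enzyme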
Target sequence (Q92905 whole entry, looked up, one chain of several): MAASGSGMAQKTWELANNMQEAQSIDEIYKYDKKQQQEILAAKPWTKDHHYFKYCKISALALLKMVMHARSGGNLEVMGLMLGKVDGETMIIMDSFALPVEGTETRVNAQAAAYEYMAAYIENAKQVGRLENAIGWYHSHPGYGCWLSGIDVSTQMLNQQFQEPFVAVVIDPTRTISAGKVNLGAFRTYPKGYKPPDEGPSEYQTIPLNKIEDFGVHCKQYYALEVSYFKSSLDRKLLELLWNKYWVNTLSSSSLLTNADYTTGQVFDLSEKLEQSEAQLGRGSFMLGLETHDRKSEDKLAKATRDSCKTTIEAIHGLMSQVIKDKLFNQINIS
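Test system: purified human Csn5 enzyme expressed in HEK293T cells. Amount: 0.24 nM enzyme. Reagent: SCFSkp2-Nedd8OG substrate at 10 nM final. Schedule: 90 min incubation of compound, enzyme and substrate at room temperature. Detection: fluorescence polarization. Read-out: % inhibition of substrate cleavage by Csn5.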
HNF4A DNA FP – change in binding of human HNF4A to DNA, primary screen, biochemical, fluorescence polarization, FITC-DNA; Hepatocyte nuclear factor 4-alpha (Homo sapiens), P41235; 1 h; activity change, % at 10 µM; 360,000 compounds, 0.3% hits; in the data active = activity change above about 30%, passing the limit was not always enough
NadD inh – inhibitors of S. aureus NadD, primary screen, biochemical, colorimetric, uHTS | purified NadD enzyme, colorimetric absorbance read-out | Nicotinate-nucleotide adenylyltransferase NadD (Staphylococcus aureus N315) | 360,000 compounds, 0.78% hits | inhibition, % at 20 µM; in the data active = inhibition above about 26%
PP1 counter – PP1-alpha phosphatase inhibitors, primary screen, counter-screen for PP5 inhibitor project, biochemical, fluorescence, OMFP substrate, single point | AID 2235, 2010 | 320,000 compounds, 0.9% hits | purified PP1alpha | inhibition, % at 6.7 µM;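 active = inhibition above the mean inhibition of all tested compounds plus 3 SD, computed separately for each screening campaign, cut at about 15% in these data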
Target sequence (P62136 whole entry, looked up): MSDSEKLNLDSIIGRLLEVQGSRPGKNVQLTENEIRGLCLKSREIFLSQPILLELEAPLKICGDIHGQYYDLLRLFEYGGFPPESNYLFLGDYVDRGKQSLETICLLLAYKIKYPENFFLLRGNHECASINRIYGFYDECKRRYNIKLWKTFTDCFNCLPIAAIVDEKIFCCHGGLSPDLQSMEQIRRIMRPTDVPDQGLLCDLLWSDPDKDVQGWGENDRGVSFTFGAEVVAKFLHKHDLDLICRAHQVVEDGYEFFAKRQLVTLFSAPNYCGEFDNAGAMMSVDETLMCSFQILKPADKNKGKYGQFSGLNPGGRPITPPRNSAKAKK
TPT1 inhibitor – Candida albicans TPT1 enzyme inhibitors, primary screen, biochemical, fluorescence polarization | tRNA 2'-phosphotransferase TPT1 (Candida albicans SC5314) | recombinant caTPT1, FP RNA substrate dephosphorylation | inhibition, % at 5 µM | 300,000 compounds, 0.81% hits;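 active = inhibition above the mean of all tested compounds plus 3 SD, set per screening campaign, cut at about 24% in these data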;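 also: plate controls were DMSO alone for no effect and ferristatin control at 100 nM for full effect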
NadD inh conf – inhibitors of S. aureus NadD, confirmation, biochemical, colorimetric, single concentration. AID 624309, 2012. inhibition, % at 20 µM. 2,000 compounds, 13% hits. shares compounds with NadD inh. purified S. aureus NadD, colorimetric enzyme assay; in the data active = inhibition mostly above about 42%, no sharp cut-off; inactive = mostly below about 42%
* marks the source's active call; other numbers are inactive results; · = not tested or not shown.

SMILES | Rpn11 block | CSN deneddyl inh | HNF4A DNA FP | NadD inh | PP1 counter | TPT1 inhibitor | NadD inh conf
COc1cccc(C2C3=C(N=c4s/c(=C\c5cccc(O)c5)c(=O)n42)c2ccccc2CC3)c1OC (centres undefined) | 34.9 | 4.5 | 10.7 | 40.0* | 1.1 | 13.0 | 11.1
CC(=O)c1cccc(NC(=O)Nc2nc(C)cc(C)n2)c1 | 3.9 | 3.6 | -2.6 | 16.5 | -2.9 | 0.1 | ·
COc1ccccc1-c1ccc(/C=C2/C=C(C)OC2=O)o1 | 31.3 | 12.2 | 8.2 | 7.2 | 1.4 | 13.0 | ·
CCOc1ccc(S(=O)(=O)N2CN(c3cccc(C(C)=O)c3)c3nc4ccccc4nc32)cc1 | -1.0 | -2.6 | 0.8 | 29.7* | · | · | 7.5
Cc1ccc(C(=O)C(C)OC(=O)Cn2[nH]c(=O)c3ccccc3c2=O)cc1C (centres undefined) | -0.4 | 7.4 | 1.0 | -1.4 | 0.6 | -3.7 | ·
CCCCOc1ccccc1NC(=O)CC1Nc2ccccc2NC1=O (centres undefined) | -1.5 | 4.0 | 4.2 | 31.2* | 7.4 | 8.3 | 33.9
O=C1C2C3CC(C2C(=O)N1c1cccc(Cl)c1)[C@H](O)C3O (some centres undefined) | -7.7 | 1.2 | -0.4 | -3.0 | -2.4 | -6.2 | ·
COc1ccccc1-n1c(SCC(=O)c2ccc(O)cc2O)nc2cc([N+](=O)[O-])ccc21 | 2.2 | -7.5 | -168.3 | 48.5* | 9.8 | -2.8 | 39.4
O=S(=O)(Nc1ccc2c(c1)nc1n2CCN(Cc2ccccc2)C1)c1ccc(Cl)cc1 | 14.5 | 8.9 | 12.2 | 31.9* | 12.0 | 5.3 | 43.3
COc1ccc(-c2coc3c(C(=O)N4CCN(C)CC4)cccc23)c(C)c1 | -5.6 | -0.1 | -0.6 | 0.9 | · | · | ·
CC(C)c1ccc(/C=C2\SC(=O)N(CC(=O)NCCCn3ccnc3)C2=O)cc1 | 5.2 | 10.1 | 7.2 | 33.6* | 10.6 | 0.4 | -4.6
COCCCNC(=O)/C=C/c1ccc(Cl)cc1Cl | 0.9 | -0.6 | 2.9 | 2.0 | 0.5 | -3.5 | ·
Cc1ccc(/C=C/c2nc3sc(C(=O)O)c(C)c3c(=O)[nH]2)cc1[N+](=O)[O-] | 6.1 | 4.7 | -12.0 | 35.8* | -3.4 | -0.4 | 0.8
CCn1c2ccccc2c2cc(NC(=O)COC(=O)c3cc(Cl)c(N)cc3OC)ccc21 | 10.1 | 5.1 | 12.2 | 35.8* | 0.8 | -0.3 | 26.2
O=C(NCc1cccc(F)c1)c1cccc2c1C(=O)c1ccc(N3CCC(Cc4ccccc4)CC3)cc1S2(=O)=O | -108.0 | -72.0 | -79.8 | 20.9 | · | · | ·
O=C(c1ccc2snnc2c1)N1CCCCC1 | 3.0 | 2.4 | 1.1 | 51.7* | -5.1 | -5.7 | 1.3
O=C(CS(=O)(=O)Cc1ccccc1)NCCc1ccc(F)cc1 | -1.1 | 2.2 | -2.2 | 1.2 | -2.1 | -1.6 | ·
CC1=NOC(=O)/C1=C\c1ccc(-c2ccc(Br)cc2)o1 | 12.8 | 28.2 | 1.0 | 9.1 | · | · | ·
CCOC(=O)c1ccc(-c2ccc(N3C(c4ccsc4)=Cc4ccc(F)cc4C3c3c[nH]c4ccc(C#N)cc34)cc2)cc1F (centres undefined) | · | 0.0 | 15.0 | 30.4* | · | · | 9.8
Cc1ccc(NCc2ccccc2O)cc1 | -3.0 | 1.9 | -13.0 | -1.1 | 0.4 | -1.9 | ·
CCN(CC)S(=O)(=O)c1cc(NC(=O)COC(=O)c2ccc(NC(=O)CC#N)cc2)ccc1C | 10.8 | 3.1 | -0.4 | 32.6* | 2.4 | 2.5 | 14.0
Cc1ccc(Cn2c(CCNc3nc(-c4ccc(Cl)c([N+](=O)[O-])c4)cs3)nc3cc(Cl)c(Cl)cc32)cc1 | 11.5 | 0.5 | 1.9 | 47.9* | 1.5 | -4.3 | 2.1
CC(=O)Nc1ccc(S(=O)(=O)Nc2nc3ccccc3nc2Nc2cccc(O)c2)cc1 | 0.5 | 1.6 | -1.0 | -0.5 | 0.2 | 3.4 | ·
NC(=NCc1ccccc1)NN=Cc1ccnc2ccccc12 | -4.9 | 4.1 | 0.4 | 6.3 | · | · | ·
O=c1cc(CN2CCN(c3cccc(Cl)c3)CC2)c2cc(O)c(-c3ccccc3)cc2o1 | -1.2 | -3.1 | 4.0 | 38.9* | -1.0 | 1.9 | 4.3
SMILES | Rpn11 block | CSN deneddyl inh | HNF4A DNA FP | NadD inh | PP1 counter | TPT1 inhibitor | NadD inh conf
Brc1ccc(-c2ccc(/C=N/Nc3nncc(-c4ccccc4)n3)o2)cc1 | 1.1 | 1.7 | 1.6 | 28.7* | -1.6 | -1.9 | 8.7
Cc1sc2nc(SCc3nc4ccccc4[nH]3)n(Cc3ccco3)c(=O)c2c1C | 21.3 | 0.5 | 0.1 | 35.0* | 12.9 | 3.3 | 38.0
CC(=O)c1c[nH]c(C(=O)NCc2cccc(C(F)(F)F)c2)c1 | -2.7 | 0.0 | -0.2 | -7.4 | 1.6 | -4.1 | ·
Nc1cc(N)cc(C(=O)OCC(=O)Nc2cc(S(=O)(=O)N3CCCCC3)ccc2Cl)c1 | 8.3 | -5.7 | 3.6 | 31.1* | 5.3 | 6.6 | 17.6
CC(=O)c1cccc(NC(=O)C2C3C=CC(C3=C(c3ccccc3)c3ccccc3)C2C(=O)O)c1 (centres undefined) | 6.0 | 12.6 | -4.2 | 37.1* | 1.2 | -3.2 | 50.4*
C/C(=N\NC(=O)c1ccncc1)c1ccc(N2CCOCC2)cc1 | -5.9 | 3.9 | 1.1 | -5.0 | -0.6 | · | ·
Cc1ccc(O)c(/C=N/NC(=O)c2[nH]ncc2Br)c1 | -6.2 | 0.6 | -1.3 | -2.8 | -1.8 | -1.2 | ·
CCCCOCCCNC(=O)C[C@@H]1C[C@@]2(C(=O)OC)CCCCC=C2N(CCc2ccc(OC)c(OC)c2)C1=O | · | -2.9 | 0.6 | · | · | · | ·
O=C(CNc1ccc2ccccc2c1)N/N=C/c1cc2ccccc2nc1Cl | -0.8 | 4.6 | 1.4 | 40.1* | 12.5 | 7.7 | 21.0
